In ChEMBL document CHEMBL3763097, “Synthesis and biological evaluation of 5,10-dihydro-11H-dibenzo[b,e][1,4]diazepin-11-one structural derivatives as anti-cancer and apoptosis inducing agents” (Eur J Med Chem, 2016):

How the values were obtained:
[1] = Cytotoxicity against human PC3 cells assessed as growth inhibition after 72 hrs by MTT assay; assay type: functional, cell-based; details: PC-3, 72 h
Outline: (§1)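 Cells in RPMI 1640 (PC-3, A549, MDA-MB-231) or DMEM (U87MG, MCF-7) with 10% FBS, passages 4-10, were seeded at 3000-5000 per well and left 24 h. Compounds in DMSO/medium were added for 72 h; DMSO served as control. MTT (5 mg/mL) was added for 4 h and formazan dissolved in DMSO. Absorbance was read at 570 nm minus 630 nm. % inhibition was taken versus DMSO, with IC50 by probit; mean ± SD of three experiments in triplicate.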

A549 = assay: Cytotoxicity against human A549 cells assessed as growth inhibition after 72 hrs by MTT assay; assay type: functional, cell-based; details: A549, 72 h; outline: as §1
[2] = Cytotoxicity against human U87MG cells assessed as growth inhibition after 72 hrs by MTT assay; assay type: functional, cell-based, U-87MG ATCC; details: U-87 MG; outline: as §1
MDA-MB-231 = assay: Cytotoxicity against human MDA-MB-231 cells assessed as growth inhibition after 72 hrs by MTT assay; assay type: functional, cell-based; details: MDA-MB-231, 72 h; outline: as §1
MCF7 = assay: Cytotoxicity against human MCF7 cells assessed as growth inhibition after 72 hrs by MTT assay; assay type: functional, cell-based; details: MCF7, 72 h; outline: as §1

Compound | IC50 [1] | IC50 (A549) | IC50 [2] | IC50 (MDA-MB-231) | IC50 (MCF7)
O=C1c2ccccc2Nc2ccccc2N1Cc1cn(Cc2cccc3c2OCO3)nn1 | 10.7 µM | 10.7 µM | 13.5 µM | 10.2 µM | 17.8 µM
O=C1c2ccccc2Nc2ccccc2N1Cc1cn(Cc2cccc([N+](=O)[O-])c2)nn1 | 0.47 µM | > 50 µM | 39.4 µM | 1.52 µM | 0.65 µM
COc1ccc(OC)c(Cn2cc(CN3C(=O)c4ccccc4Nc4ccccc43)nn2)c1 | > 50 µM | 13.3 µM | 31.2 µM | 3.5 µM | 7.48 µM
COc1cc(Cn2cc(CN3C(=O)c4ccccc4Nc4ccccc43)nn2)cc(OC)c1OC | > 50 µM | 8.78 µM | 1.78 µM | 0.43 µM | 10.3 µM
O=C1c2ccccc2Nc2ccccc2N1Cc1cn(Cc2ccccc2F)nn1 | 8.63 µM | 11.3 µM | 48.2 µM | > 50 µM | 5.27 µM
O=C1c2ccccc2Nc2ccccc2N1Cc1cn(Cc2ccc([N+](=O)[O-])cc2)nn1 | > 50 µM | 47.9 µM | 32.9 µM | 42.6 µM | 0.93 µM
O=C1c2ccccc2Nc2ccccc2N1Cc1cn(Cc2ccc(Cl)cc2)nn1 | 1.12 µM | 4.97 µM | 24.3 µM | 2.31 µM | 39 µM
O=c1[nH]cc(F)c(=O)[nH]1 [FLUOROURACIL] | 1.44 µM | 3.47 µM | 3.61 µM |  | 
O=C1c2ccccc2Nc2ccccc2N1Cc1cn(Cc2ccc(F)cc2)nn1 | 17.3 µM | 26.7 µM | 37.7 µM | 4.08 µM | > 50 µM
O=C1c2ccccc2Nc2ccccc2N1Cc1cn(Cc2cccc(F)c2)nn1 | 7.21 µM | 8.37 µM | 2.06 µM | 3.53 µM | 4.12 µM
O=C1c2ccccc2Nc2ccccc2N1Cc1cn(Cc2ccc(OC(F)(F)F)cc2)nn1 | > 50 µM | > 50 µM | > 50 µM | > 50 µM | 29.6 µM
O=C1Nc2ccccc2Nc2ccccc21 | 41.9 µM | 37.1 µM | 8.97 µM | > 50 µM | > 50 µM
C#CCN1C(=O)c2ccccc2Nc2ccccc21 | 0.98 µM | 19 µM | 22.2 µM | 16.5 µM | 7.63 µM
